Assays:
Rattus norvegicus = experiment: Antiinflammatory activity against carrageenan-induced paw edema in Charles Foster albino rat at 50 mg/kg, po administered 30 mins before carrageenan challenge measured after 1 to 3 hrs; format: functional
Summary of the method: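 Groups of five rats, both sexes, 120–160 g, pregnant females excluded; 30 min after oral dose, 0.20 ml of 1% fresh carrageenan in 0.9% NaCl injected into hind-paw plantar aponeurosis; paw volume by water plethysmometer before and 1–3 h after; % inhibition = [1 − Dt/Dc] × 100 versus carrageenan-only control group of five.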

Mus musculus = experiment: Analgesic activity against acetic acid-induced writhes in mouse at 50 mg/kg, po administered 30 mins before acetic acid challenge measured for 60 mins; format: functional
Summary of the method: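 Mice of both sexes, 20–30 g, non-pregnant, groups of five; oral test dose given 30 min before 0.25 ml/mouse of 0.5% acetic acid; writhes counted over the following 60 min; group mean writhes expressed as percent decrease versus untreated control group of five mice.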

Row | Structure (SMILES) | Activity (Rattus norvegicus) [%] | Activity (Mus musculus) [%]
1 | N=C(/N=c1\scc(-c2ccccc2)n1-c1ccc(Cl)cc1)c1ccccn1 | 17 | 12
2 | N=C(/N=c1\scc(-c2ccccc2)n1-c1ccc([N+](=O)[O-])cc1)c1ccccn1 | 26 | 18
3 | N=C(/N=c1\scc(-c2ccccc2)n1-c1ccccc1[N+](=O)[O-])c1ccccn1 | 49 | 
4 | CCOc1ccc(-c2cs/c(=N\C(=N)c3ccccn3)n2-c2ccccc2)cc1 | 0 | 50
5 | Cc1ccccc1-n1c(-c2ccccc2)cs/c1=N\C(=N)c1ccccn1 | 0 | 50
6 | COc1ccc(-n2c(-c3ccccc3)cs/c2=N\C(=N)c2ccccn2)cc1 | 17 | 12
7 | CC(=O)c1ccc(-n2c(-c3ccccc3)cs/c2=N\C(=N)c2ccccn2)cc1 | 20 | 25
8 | O=C(/N=c1\scc(-c2ccccc2)n1-c1ccc(Cl)cc1)c1cc(=O)[nH]c(=O)[nH]1 | 2 | 
9 | O=C(CC1NC(=O)NC1=O)/N=c1\scc(-c2ccccc2)n1-c1ccccc1[N+](=O)[O-] (stereo unspecified) | 17 | 
10 | O=C(CC1NC(=O)NC1=O)/N=c1\scc(-c2ccccc2)n1-c1ccc([N+](=O)[O-])cc1 (stereo unspecified) | 34 | 
11 | N=C(/N=c1\scc(-c2ccc(Br)cc2)n1-c1ccc2ccccc2c1)c1ccccn1 | 0 | 40
12 | COc1ccc(-n2c(-c3ccccc3)cs/c2=N\C(=O)c2cc(=O)[nH]c(=O)[nH]2)cc1 | 9 | 8
13 | CC(=O)c1ccc(-n2c(-c3ccccc3)cs/c2=N\C(=O)c2cc(=O)[nH]c(=O)[nH]2)cc1 | 12 | 8
14 | O=C(/N=c1\scc(-c2ccccc2)n1-c1ccccc1[N+](=O)[O-])c1cc(=O)[nH]c(=O)[nH]1 | 25 | 
15 | COc1ccc(-c2cs/c(=N\C(=O)c3cc(=O)[nH]c(=O)[nH]3)n2-c2ccc([N+](=O)[O-])cc2)cc1 | 15 | 10
16 | COc1ccccc1-n1c(-c2ccccc2)cs/c1=N\C(=N)c1ccccn1 | 23 | 
17 | O=C(CC1NC(=O)NC1=O)/N=c1\scc(-c2ccccc2)n1-c1ccc(Cl)cc1 (stereo unspecified) | 10 | 0
18 | CC(=O)Oc1ccccc1C(=O)O [ASPIRIN] | 43 | 
19 | CC(C)Cc1ccc(C(C)C(=O)O)cc1 (stereo unspecified) [IBUPROFEN] | 39 | 50
